An excerpt weighted towards active compounds, which were near 2.2% of everything screened.
RanGTP-Impb inh: inhibitors of RanGTP-importin-beta interaction, primary screen, biochemical, FRET, CFP-Ran, YFP-importin-beta, homogeneous. cell-free CFP-Ran/YFP-importin-beta FRET ratio. inhibition, % (test concentration not listed). 300,000 tested, 1.1% active;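 active = more than half of the replicate wells show a fall in the fluorescence ratio signal beyond about 16%, limit read from the data, passing the limit was not always enough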;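 note: 0% = DMSO wells and 100% = Ran loaded with GDP instead of GTP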
eIF4E-4G inh: eIF4E/eIF4G interaction inhibition in translation initiation | P63073+Q04637 | TR-FRET eIF4E-eIF4GI(517-606) binding, 2 h | inhibition, % at 21.7 µM | 220,000 tested, 0.37% active | AID 782;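 active = inhibition above about 30%, limit read from the data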;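 note: 0% = full FRET control wells and 100% = background wells lacking eIF4GI fragment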
Hck Nef HTS: inhibitors of human Hck kinase activated by Nef | inhibition, % at 20 µM | AID 463187 | P08631 | 220,000 tested, 0.68% active | Recombinant Hck-YEEI plus Nef, Z-Lyte FRET kinase assay;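 active = Hck-Nef kinase inhibition above about 50%, limit read from the data; inactive = inhibition below that limit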;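 note: 0% = DMSO with Hck plus Nef and 100% = Hck alone without Nef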
PERK inhibitor: human PERK inhibition, primary cell-based screen | Q9NZJ5 | CHO PERK-DD fusion, SEAP luminescence translation reporter | inhibition, % at 5.6 µM | 220,000 tested, 0.17% active;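 active = inhibition above the mean inhibition of all tested compounds plus 3 SD, set separately per screening campaign, cut at about 2.9% in these data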;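 note: PERK kinase domain activated by AP20187 dimerizer at 100 nM; 0% = DMSO with dimerizer and 100% = rapamycin at 8.4 µM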
Runt-CBFb FRET: inhibitors of human RUNX1 Runt domain binding to CBFb; Cerulean-Runt/Venus-CBFb FRET ratio 530/480, 1 h; inhibition, % at 20 µM; 220,000 tested, 0.46% active; AID 1496;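 active = inhibition over about 50% at 20 µM in the single-dose screen, limit read from the data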;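 note: 0% = DMSO wells and 100% = excess unlabeled CBFb competitor control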
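Assay system: Cerulean-Runt domain fusion protein, energy donor; Signal: fluorescence energy transfer, 422 nm excitation, 530/480 nm emission; Timing: 1 h compound exposure, room temperature; Control set: unlabeled CBFb; Medium: Tris buffer pH 7.5 with salts and BSA; Compound: single test concentration of 20 µM, 1% DMSO final; Probe or stimulus: Venus-CBFb 100 nM.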
Runt-SMMHC FRET: Runt domain-CBFb-SMMHC interaction inhibition | Q01196+Q13951 | Cerulean-Runt/Venus-CBFb-SMMHC FRET ratio 530/480, 1 h | 220,000 tested, 0.74% active | inhibition, % at 20 µM | AID 1434;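 active = mean inhibition across duplicate retests at 20 µM reaching about 50%, limit read from the data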;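 note: 0% = DMSO wells and 100% = wells with excess untagged CBFb-SMMHC; inhibitors lower the FRET ratio by blocking Runt binding to CBFb-SMMHC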
Active calls of the source: *; ? = inconclusive; . = no result given.

SMILES	RanGTP-Impb inh	eIF4E-4G inh	Hck Nef HTS	PERK inhibitor	Runt-CBFb FRET	Runt-SMMHC FRET
CC(/C=N/NC(=O)Cc1cccs1)=C\c1ccco1	-5	-1	0	1	0	-6
CN1CCN(c2nc3ccccc3nc2C(C#N)C(=O)OC2CCCCC2)CC1 (stereo not drawn)	15*	-1	-4	-1	0	2
CC(=O)Oc1cc2oc(=O)c3c(c2cc1Cl)CCC3	11	16	111*	0	81*	178*
Cc1cc(=O)[nH]c(-c2cccnc2)n1	22*	6	21	2	-1	-5
C/C(CC(=O)Nc1ccc(C)c(Cl)c1)=N\NC(=O)c1ccncc1	.	2	-31	2	2	-1
Cc1ccccc1NC(=O)c1cn2c(nc3ccccc32)c(C#N)c1C	10	-2	23	1	-56	81*
CCCc1cc(-n2ccnc2)n2c(nc3ccccc32)c1C#N	?	1	5	0	88*	62*
COc1ccc(C2C3CCCCC3(O)CCN2C(=O)c2cccs2)cc1 (stereo not drawn)	-4	1	-1	0	3	2
COC(=O)C1=CN(Cc2ccc(OC)cc2)C=C(C(=O)OC)C1c1ccsc1	?	4	7	0	68*	134*
COCCn1c(N)c(S(=O)(=O)c2cccs2)c2nc3ccccc3nc21	-15	-1	30	-2	10	20
CCOC(=O)c1ccc(NC(=O)Cn2c(-c3nonc3N)nc3ccccc32)cc1	2	5	20	0	1	-2
CCc1nnc(NC(=O)c2sc3nc4c(cc3c2N)CCCCC4)s1	?	-2	43	0	44	.
CCn1nc(NC(=O)c2ccncc2)c2cc3cccc(C)c3nc21	?	4	2	1	7	16
COC(=O)c1c(NC(=O)CN2CCN(S(=O)(=O)c3ccccc3)CC2)sc2c1CCC(C)C2 (stereo not drawn)	3	1	2	1	0	-2
C/C(=N/NC(=O)c1ccncc1)c1cc2ccc(O)cc2oc1=O	.	-2	5	1	19	63*
COc1cccc(C(=O)Nc2nnc(-c3ccc(Cl)cc3)o2)c1	-3	-14	8	.	0	2
CCOC(=O)c1ccc2c(c1)nc(SCC(=O)c1cc3ccccc3o1)n2CC	-15	40*	13	-1	6	5
CC(C)c1ccc(S(=O)(=O)c2cc3cc(Br)ccc3oc2=O)cc1	4	-2	0	1	-10	-30
Cn1nnnc1SCC(=O)Nc1ccc(Oc2ccccc2)cc1	0	3	11	2	0	-1
O=C(Cn1sc2ccccc2c1=O)NC12CC3CC(CC(C3)C1)C2	0	41*	39	1	-55	25
NS(=O)(=O)c1ccc(-c2ccc(/C=C3\NC(=S)NC3=O)o2)cc1	0	.	.	.	.	.
CCCn1nc(NC(=O)c2ccco2)c2cc3cc(C)ccc3nc21	79*	5	-9	-2	49	82*
CCn1cc(C2=NOC(C(=O)O)C2)c(C)n1 (stereo not drawn)	-1	4	-3	1	1	-1
CC1(C)Cc2c(C#N)c(NC3CCCCC3)nc(-c3ccco3)c2CO1	10	1	35	1	8	9
CCOC(=O)Nc1cc(Br)c2c(c1)OCCO2	-2	-12	6	0	2	1
CCOCCCNC(=O)/C=C1\Sc2ccccc2N(Cc2ccccc2F)C1=O	-3	-2	-22	0	-6	1
Cc1cc(Br)cn2ccnc12	1	5	0	3.0*	3	-8
COc1ccc(Br)cc1CN1CCC(N2CCCC2)CC1	0	.	.	.	.	.
C#CCN1C(=O)C(O)(CC(=O)c2ccc(OC)c(OC)c2)c2ccccc21 (stereo not drawn)	6	97*	-1	0	-1	1
COc1ccc(CCn2c(=N)c(S(=O)(=O)c3ccc(C)cc3)cc3c(=O)n4ccccc4nc32)cc1	3	.	.	.	.	.
